Fibroblast inh – blocks proliferation of human lung fibroblasts; LL 47 human lung fibroblast viability, ATP luminescence; hits give low values; viability, % at 10 µM; hit rate 1.1% among 85,000; AID 719;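 active means viability at or below 50% in the single dose screen; inactive means viability above 50%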;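 further: compound exposure lasted 72 h before the ATP readout; 100% = median luminescence of untreated cell-only wells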
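Signal: luminescent ATP detection, CellTiter-Glo; assay system: LL 47 human lung fibroblasts; input: 1,150 cells/well; incubation: overnight cell rest, 72 h compound treatment at 37 °C; measure: % viability versus median cells-only luminescence; medium: IMEM growth medium with 15% fetal bovine serum; dosing: compound addition at 0.1% DMSO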
HCT116 bCat-KO – beta-catenin-lacking colon tumor cell growth suppression; HCT116 beta-catenin knockout viability, CellTiter-Glo, 60 h; hits give low values; hit rate 1.5% among 140,000; AID 818; viability, % at 10 µM;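 active means viability at or under a set limit, the compound median less 4 SD, cut at about 6% in these data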;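 further: 0% = Hyamine 1622 control at 20 µM and 100% = untreated cell control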
H69AR inhibit – growth inhibitors of human H69AR lung tumor cells; hit rate 6% among 85,000; viability, % at 10 µM; AID 598; H69AR lung tumor viability, ATP luminescence, 72 h; hits give low values;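 active means viability at or below 40%; inactive means viability above 40%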;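 further: multidrug resistant small cell line overexpressing MRP-1 efflux transporter; 100% = mean luminescence of untreated control wells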
PTEN del growth – suppresses growth of cells with PTEN deletion. HCT116 PTEN-null viability, CellTiter-Glo, 60 h; hits give low values. viability, % at 10 µM. hit rate 1.2% among 140,000;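 active means viability at or below a set limit, 4 SD under the median of all tested compounds, cut at about 3.7% in these data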;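 further: PTEN knockout HCT116 line with beta catenin targeted HCT116 as companion control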
HUVEC inhibit – inhibitors of human endothelial cell proliferation; HUVEC proliferation, CellTiter-Glo luminescence, 72 h; hits give low values; viability, % at 10 µM (by protocol); hit rate 1.1% among 86,000; AID 648;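 active means viability at or below 30%; inactive means viability above 30%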;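 further: 100% = median luminescence of DMSO-only cell control wells on each plate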
Starred values were filed as active, the others as inactive; . = no result given. Only a selection was taken, and hits are over-represented in it overall.

SMILES | Fibroblast inh | HCT116 bCat-KO | H69AR inhibit | PTEN del growth | HUVEC inhibit
CCOc1cc(/C=N/NC(=O)CNc2ccc(C)cc2)ccc1OC(=O)c1ccccc1 | 100 | 91 | 47 | 92 | 84
Nc1ccccc1-c1nnn(CC(=O)N2CCCc3ccccc32)n1 | 98 | 76 | 90 | 92 | 96
CC1(C)CC(=O)C2=C(C1)Oc1nc3ccccc3cc1C2C(C#N)C#N (centres undefined) | 17* | 9 | 1.6* | 6 | 50
Cc1ccc(-n2nc(C)c(C3C(C#N)=C(N)OC4=C3C(=O)CCC4)c2Cl)cc1 (centres undefined) | 92 | . | 51 | . | 91
c1ccc(NCC2OCc3ccccc3CO2)cc1 | . | 93 | . | 103 | .
CCOc1ccc(-c2[nH]ncc2Oc2ccccc2OCC)c(O)c1 | 71 | 65 | 12* | 61 | 76
O=C(Cc1ccccc1)NN1C(=O)C2C3C=CC(C3)[C@@H]2C1=O (some centres undefined) | . | 87 | . | 106 | .
O=C(CCCCCC(=O)N(CCO)CCO)N(CCO)CCO | 94 | 98 | 26* | 101 | 96
Cc1cc(C)c2oc(-c3ccc(Cl)c(NC(=O)c4ccc(C#N)cc4F)c3)nc2c1 | 20* | 56 | 22* | 64 | 57
COc1ccc(CN2C(=O)CS(=O)CC2=O)cc1OC | . | 82 | . | 94 | .
O=C(Nc1ccc(Cl)cc1)Nc1nc(-c2sccc2Br)cs1 | . | 3.8* | . | 13 | .
O=C(Nc1ccccc1NC(=O)NC1CCCCC1)NC1CCCCC1 | 51 | 26 | 0.6* | 4 | 3.6*
CCOC(=O)c1nn(-c2ccccc2C)c2nc(-c3ccc(C)cc3)c(C#N)c(=O)n12 | . | 62 | . | 69 | .
CCOC(=O)NC(NCCc1ccccc1)(C(F)(F)F)C(F)(F)F | 98 | 101 | 12* | 104 | 98
CC(=O)Nc1ccc(-n2nnnc2SCC(=O)N2CCN(C(=O)c3ccco3)CC2)cc1 | 100 | 98 | 95 | 91 | 100
Cc1ccc(CSCC(=O)NN=C2CCN(C)CC2)cc1 | . | 90 | . | 101 | .
COc1ccc(NC(=O)c2cc(-c3ccc(C)o3)nc3ccccc23)cc1OC | 88 | 50 | 35* | 45 | 70
CCOc1cnn(-c2cc(Oc3ccc(C)cc3)ncn2)c(=O)c1Cl | . | 88 | . | 90 | .
COc1ccccc1NC(=O)N(Cc1ccco1)Cc1cc2cc(C)cc(C)c2[nH]c1=O | 105 | 31 | 19* | 30 | 61
COc1ccc(C2=CC(c3ccc(OC)c(OC)c3)n3nnnc3N2)c(OC)c1 (centres undefined) | 94 | 79 | 28* | 72 | 114
N#Cc1ccc2ccn(CC(=O)NCc3ccccc3)c2c1 | 92 | 26 | 36* | 25 | 75
CC(C)CNC(=O)c1ccccc1NC(=O)c1ccccc1N(C)S(=O)(=O)c1ccccc1 | . | 85 | . | 87 | .
COc1ccc(/C=C/C(=O)NCCCc2ccccc2)cc1 | . | 98 | . | 95 | .
CC(=O)Nc1ccc(S(=O)(=O)Nc2c(C)nn(-c3ccccc3)c2C)cc1 | 88 | 80 | 49 | 74 | 91
Cc1ccc(CN2CCN(CC(=O)NC(C)c3ccc4c(c3)OCCO4)C2=O)cc1 (centres undefined) | 109 | 94 | 102 | 95 | 102
SMILES | Fibroblast inh | HCT116 bCat-KO | H69AR inhibit | PTEN del growth | HUVEC inhibit
CC(C)Sc1nc(-c2cccs2)nc2c1c(=O)n(C)c(=O)n2C | 66 | . | 19* | . | 84
COc1ccc(C)cc1NS(=O)(=O)c1ccc(Br)s1 | 88 | 86 | 22* | 70 | 61
O=C(Nc1nccs1)C1CCN(S(=O)(=O)c2c(Cl)cccc2Cl)CC1 | . | 89 | . | 93 | .
CCOC(=O)CSc1nc2sc3c(c2c(=O)[nH]1)CC(C)(CC)OC3 (centres undefined) | 106 | 101 | 95 | 116 | 86
COc1cccc(N(C(=O)c2ccco2)c2nc(-c3sc(NC(=O)c4ccco4)nc3C)cs2)c1 | . | 3.8* | . | 6 | .
Cc1noc(C)c1C1(O)CCCCCCCCCCC1 | . | 91 | . | 98 | .
CCOc1ccc(-c2nn3c(-c4ccccc4)nnc3s2)cc1 | 102 | 111 | 77 | 100 | 19*
Cc1cc(NC(c2ccc(Cl)cc2)c2ccc3cccnc3c2O)no1 (centres undefined) | 8.1* | 4.3* | 48 | 10 | 11*
CN(C)S(=O)(=O)c1ccc(S(=O)(=O)N(Cc2ccco2)Cc2ccccc2Cl)cc1 | 80 | 76 | 40* | 80 | 94
CCc1cc(OCCOCCN(C)C)ccc1Cl | . | 82 | . | 91 | .
C/C(=N\NC(=O)Cc1cccn1C)c1cccs1 | . | 97 | . | 103 | .
CN1CCN(CCCN2c3ccccc3Sc3ccc(C(F)(F)F)cc32)CC1 | 62 | 1.7* | 0.6* | 1.5* | 2.4*
CC(=O)Nc1ccc(SCC(=O)c2cc(C)n(C)c2C)cc1 | 108 | 106 | 80 | 97 | 107
COc1ccc2nc(NC(C)=O)sc2c1 | 98 | 88 | 105 | 93 | 108
Cc1cc(NC(=O)CN2CCCCC2C)no1 (centres undefined) | 105 | 103 | 90 | 96 | 104
Brc1cc(Br)c2ncnc(N3CCCCC3)c2c1 | 16* | 5.8* | 1.7* | 10 | 8.9*
NC(=O)c1ccsc1NC(=O)COC(=O)Cc1cccc2ccccc12 | 99 | 75 | 93 | 80 | 106
CC1(C)CC(=O)c2cc(C(=O)NCc3ccco3)c(=O)n(-c3ccccc3)c2C1 | 94 | 92 | 30* | 91 | 78
COCCn1nnnc1C(c1cccc(C#N)c1)N1CCCCCC1 (centres undefined) | 98 | 90 | 81 | 82 | 97
CCCCOCCCNc1ncnc2c1[nH]c1ccccc12 | 91 | 13 | 39* | 14 | 71
Cc1ccc2nc(N/N=C\c3ccc([N+](=O)[O-])o3)nc(-c3ccccc3)c2c1 | 90 | 2.1* | 13* | 3.0* | 51
Cc1nnc2n(-c3ccccc3)c(=O)c3c4c(sc3n12)COC(C(C)C)C4 (centres undefined) | 101 | 97 | 79 | 95 | 99
O=C(O)CCCCCN1C(=O)/C(=C\c2ccncc2)SC1=S | . | 32 | . | 35 | .
O=C(CCSCc1cccc(Cl)c1)NCCc1ccc(Cl)cc1 | . | 87 | . | 101 | .
Cc1cc(C)cc(OCC(=O)OC/C(O)=C(\C#N)c2nc3ccccc3[nH]2)c1 | . | 3.9* | . | 6 | .
COc1ccc(Cn2c(C)c(C)c(C#N)c2NC(=O)Nc2ccc(Cl)cc2)cc1 | 74 | 97 | 35* | 100 | 63
O=C(Sc1nnnn1C1CCCCC1)c1cccs1 | . | 103 | 35* | 110 | 106
CC1(C)Cc2c(C#N)c(SCc3ccccc3)nc(N3CCOCC3)c2CO1 | 77 | 87 | 44 | 73 | 80
